# V-ATPase pHluor – alters yeast V-ATPase proton transport; S. cerevisiae, pHLuorin cytosolic pH fluorescence; response, % at 10 µM; hit rate 0.37% among 350,000; in the data active = response mostly above about 7.3%, no sharp cut-off; inactive = mostly below about 5.4%; also: actives read high
# Granule exo inh – lytic granule exocytosis inhibition. TALL-104 LAMP-1 surface exposure, flow cytometry; cells stimulated with thapsigargin and PMA. inhibition, % at 10 µM. hit rate 0.66% among 360,000. AID 651702;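 active = inhibition above about 55%, limit read from the data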
# T cell modulator – T cell immune modulation candidate; 2C CD8+ T cell-vesicle binding, flow cytometry; active compounds read low; response (vesicle binding), % at 7 µM; hit rate 0.068% among 330,000;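 active = response, share of CD8 T cells binding vesicles, and their 90th percentile fluorescence all below set limits, cut at about 80% in these data, passing the limit was not always enough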;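 also: values below 100% mean blocked vesicle binding to the CD8+ T cells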
#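 Test system: purified 2C TCR transgenic mouse naive CD8+ T cells. Probe or stimulus: QL9-peptide-loaded Drosophila micro-vesicles bearing Ld, ICAM-1 and B7-1. Incubation: binding step 1.5 h, 37 °C, antibody labelling 20 min, ice. Measured by: flow cytometry of vesicle-bound cells.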
# Beta2AR agonist – human beta-2 adrenergic receptor agonism by FAP. Am2.2-beta2AR cells, FAP receptor internalization, flow cytometry. response, % (test concentration not listed). hit rate 0.43% among 340,000. AID 504454;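 active = response above a set limit, near 3 SD of response in nonfluorescent compounds, cut at about 42% in these data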
# Target sequence (P07550 whole entry, looked up): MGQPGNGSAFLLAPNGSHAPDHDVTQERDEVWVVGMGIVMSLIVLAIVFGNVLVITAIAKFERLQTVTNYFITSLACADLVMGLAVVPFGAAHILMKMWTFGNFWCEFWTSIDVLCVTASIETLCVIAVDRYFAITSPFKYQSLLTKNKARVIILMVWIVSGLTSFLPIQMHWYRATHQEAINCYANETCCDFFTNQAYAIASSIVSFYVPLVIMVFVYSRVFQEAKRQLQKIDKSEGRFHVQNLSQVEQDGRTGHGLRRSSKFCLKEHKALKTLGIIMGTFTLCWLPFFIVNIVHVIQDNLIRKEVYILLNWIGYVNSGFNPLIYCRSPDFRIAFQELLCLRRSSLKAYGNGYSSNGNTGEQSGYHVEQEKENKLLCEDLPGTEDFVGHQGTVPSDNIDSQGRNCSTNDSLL
# MPTP block – blocks calcium-induced mitochondrial swelling. isolated mouse mitochondria, Ca2+ swelling absorbance, 30 min. inhibition, % at 10 µM. hit rate 1.4% among 360,000;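 active = inhibition of 50% or more, scaled per plate between neutral and stimulator controls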;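 also: 0% = DMSO wells given calcium and 100% = 1 mM EGTA wells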
# rCAG binder – molecules binding r(CAG) RNA repeats; r(CAG) RNA repeat, TO-PRO-1 dye displacement fluorescence; inhibition, % at 3 µM; hit rate 1.3% among 370,000;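 active = inhibition above the plate cutoff, the mean of all test compounds on that plate plus 3 SD, cut at about 35% in these data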;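 also: 0% = DMSO alone and 100% = 100 µM mitoxantrone as full dye displacement; higher means more dye released from RNA so lower well fluorescence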
# MPTP counter – membrane potential counter-screen of mitochondrial pore inhibitors; shares compounds with MPTP block; isolated mitochondria, Rhodamine 123 fluorescence; inhibition, % at 10 µM; hit rate 78% among 5,000; AID 624504; in the data active = inhibition above about 22%;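 also: 0% = DMSO vehicle and 100% = positive control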
# MPTP swell DR – MPTP inhibition, dose response swelling confirmation. shares compounds with MPTP block. isolated mitochondria swelling, absorbance. hit rate 58% among 780. IC50, µM; in the data active = IC50 below about 20 µM
# MPTP cs DR – MPTP inhibitor counter-screen activity, dose response; hit rate 49% among 780; isolated mitochondria counterscreen, fluorescence read-out; IC50, µM; shares compounds with MPTP block; in the data active = IC50 below about 80 µM
# An asterisk follows results filed as active; i = inactive; nt = not tested or not shown. The list is not random: actives were taken first. Their share in the collection is about 3.8%.
SMILES,V-ATPase pHluor,Granule exo inh,T cell modulator,Beta2AR agonist,MPTP block,rCAG binder,MPTP counter,others
CCC(O)C1CCN(C(=O)c2cc(COc3ccc4ncccc4c3)on2)CC1 (configuration not stated),2,-2,194,-2,92*,-3,102*,
Cc1ccc(S(=O)(=O)NC(=O)C2(C)CCN2C(=O)CC2CCCC2)cc1 (configuration not stated),nt,1,nt,nt,1,5,nt,
CC(=O)N(C)c1nc(N)n(-c2ccccc2)n1,2,7,290,-5,107*,-1,-3,MPTP swell DR=>100;MPTP cs DR=>80
COc1cccc(C2=CC(=O)CCC2)c1,7,0,270,-12,0,1,nt,
COc1ccc(/C(C)=N/Nc2ncc(Cl)cc2Cl)c(O)c1,5,0,716,-10,73*,2,73*,
CN(C)C(CNC(=O)c1cc(S(=O)(=O)N(C)Cc2ccccc2)ccc1Cl)c1ccco1 (configuration not stated),0,-2,775,-4,68*,-7,70*,
O=C(Nc1nnc(C(F)(F)F)s1)C1COc2ccccc2O1 (configuration not stated),4,1,144,2,84*,3,78*,
O=C(CNC(=O)c1cccc(Br)c1)N/N=C/c1cc(Br)cc(Br)c1O,2,3,198,13,66*,19,13,
Fc1ccc2nc(-c3ccc(CN4CCC(c5nc6ccccc6[nH]5)CC4)cc3)c(-c3ccccc3)nc2c1,nt,nt,nt,nt,nt,12,nt,
c1ccc(CNc2ncnc3sccc23)cc1,0,10,425,2,26,3,nt,
COc1ccc(CC(=O)Nc2cccc(S(=O)(=O)N3CCCCCC3)c2)cc1OC,-2,-2,585,-4,87*,2,81*,
N#Cc1cccc(NC(=S)Nc2ccccc2)c1,-1,1,373,7,82*,1,90*,
c1ccc(CCNc2ncnc3sccc23)nc1,7,-2,195,-3,61*,-1,16,MPTP swell DR=i;MPTP cs DR=52*
CC1=CC(=O)C=C(C)C1=NOS(=O)(=O)c1ccccc1,4,37,nt,33,103*,-4,90*,
N=c1c2c(-c3ccccc3)c(-c3ccccc3)n(Cc3ccco3)c2ncn1CCO,-3,6,820,18,81*,13,-3,
CCc1cc(-c2nnn(CCC3COCCO3)c2CC)ccc1-c1cn(Cc2ccccc2)nn1 (configuration not stated),3,19,nt,nt,5,4,nt,
COc1ccc(Cn2cc(CN3[C@@H](c4ccccc4)COc4cc(Br)ccc4S3(=O)=O)nn2)cc1,nt,nt,nt,nt,nt,3,nt,
N#Cc1cccc(-c2ccccc2C(=O)NC2CCCCN(Cc3ccc(Cl)cc3)C2=O)c1 (configuration not stated),nt,nt,nt,nt,nt,4,nt,
O=C(CCNC(=O)c1ccc(Br)cc1)NNC(=O)COc1ccccc1F,0,-4,370,4,0,0,nt,
Cc1c(C(=O)N/N=C/c2ccccc2)[nH]c2ccc(Cl)cc12,-1,0,222,-15,87*,15,89*,
COc1nccnc1NS(=O)(=O)c1ccc(N=Cc2c(C)[nH]n(-c3ccc(Cl)cc3)c2=O)cc1,nt,nt,205,nt,nt,4,nt,
Oc1ccc(Br)cc1/C=N/N1CCCCC1,1,-2,156,7,2,-1,nt,
CCOc1c(Br)cc(CNc2ccc3c(c2)OCCO3)cc1OC,8,13,414,14,0,6,nt,
Cc1noc(C)c1C(=O)N1CCC(n2nnc3ncccc32)CC1,nt,nt,nt,nt,nt,0,nt,
COc1ccc(-c2csc(NC(=O)c3ccc(C(C)(C)C)cc3)c2C(=O)O)cc1,-1,nt,661,9,nt,nt,nt,
SMILES,V-ATPase pHluor,Granule exo inh,T cell modulator,Beta2AR agonist,MPTP block,rCAG binder,MPTP counter,others
O=C(NCCc1ccccc1)OCc1cn(Cc2ccccc2Cl)nn1,nt,nt,nt,nt,nt,0,nt,
COCCCNC(=O)/C(C#N)=C/c1cccc(NC(=O)c2ccccc2Cl)c1,-3,8,276,10,-1,2,nt,
CC(C)(C)c1ccc(-c2cn(-c3ccc(Br)cc3)c3[n+]2CCCS3)cc1,-3,3,nt,13,53*,4,99*,
Cc1cc(-n2c(C)cc(C(=O)CN3C(=O)C(=O)N(C)C3=O)c2C)no1,-2,-1,0,5,-1,1,nt,
CN(CCCOC(=O)CC1C=CCC1)C1CN(Cc2cn(Cc3ccccc3Cl)nn2)S(=O)(=O)C1 (configuration not stated),nt,nt,nt,nt,nt,3,nt,
CCc1nn2cc(C(=O)c3cc(Cl)ccc3O)cnc2c1-c1ccc(F)cc1,-3,27,0,15,100*,2,93*,
FC(F)(F)Oc1ccc(NC(=S)Nc2ccc(OC(F)(F)F)cc2)cc1,5,-7,494,15,95*,3,71*,
Cc1ccc(C(C)C)c(OCC(O)CN2CCc3ccccc3C2)c1 (configuration not stated),-1,37,126,0,98*,-5,92*,
CSc1cccc(NC(=O)CCCOc2ccc(Cl)cc2C)c1,-2,-1,273,-2,75*,0,81*,
O=S(=O)(c1cccc(NC(=S)N2CCN(c3cccc(Cl)c3)CC2)c1)C(F)F,2,38,246,2,77*,8,86*,
Cc1csc2ncnc(N3CCN(S(=O)(=O)c4cccc(C(F)(F)F)c4)CC3)c12,-3,2,233,7,97*,-3,93*,
CCCSc1nsc(NC(=O)Nc2ccc(F)cc2F)n1,-1,-14,183,13,97*,14,85*,
CC1(C)SC(=S)N(/N=C/c2ccccc2O)C1N(O)C(=O)Nc1ccccc1 (configuration not stated),-1,-1,116,11,50,6,nt,
C/C=C(/C)C(=O)OC1c2c(ccc3ccc(=O)oc23)OC(C)(C)C1OC(C)=O (configuration not stated),-3,0,278,3,-1,-5,nt,
O=C(OC12CCCN(C1)/C(=C/c1ccccc1)C2)c1ccccc1 (configuration not stated),nt,nt,nt,nt,nt,3,nt,
O=C(Cn1cnc2ccccc21)Nc1ccc(SC(F)F)cc1,0,-7,154,-22,93*,2,87*,
CCN(CC)C(=O)CC[C@H]1CC[C@]2(CCCN(C(=O)c3cccnc3)C2)O1,nt,nt,nt,nt,nt,0,nt,
CN(C(=O)COC(=O)c1cc(-c2ccccc2Cl)nc2ccccc12)C1CCS(=O)(=O)C1 (configuration not stated),-7,-4,453,-16,1,2,nt,
Nc1nc(Cl)cc(N2CCC(c3cc(-c4ccc(Cl)cc4Cl)n[nH]3)CC2)n1,-1,-1,692,-2,64*,7,63*,
Cc1sc2ncnc(N3CCN(S(=O)(=O)c4ccc(C(C)(C)C)cc4)CC3)c2c1C,4,-1,421,-5,100*,4,100*,
